In ChEMBL document CHEMBL3526008, “Identification of amiodarone metabolites in human bile by ultraperformance liquid chromatography/quadrupole time-of-flight mass spectrometry” (Drug Metab Dispos, 2011):

Tests used:
Liver microsome = test: Drug level in human liver microsomes assessed as compound formation treated with 50 uM amiodarone for 60 mins by UPLC-Q/TOF mass spectrometry in presence of NADPH; format: ADME; details: 1 h
Summary of the method: (§1)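 Pooled human liver microsomes at 1.0 mg/ml protein in 100 mM potassium phosphate pH 7.4, 37°C. Amiodarone 50 μM (DMSO 0.1% final). 3 min preincubation, then started with 2.0 mM NADPH. Stopped at 60 min with equal volume of ice-cold acetonitrile. Controls lacked NADPH or substrate. Duplicates. Analysed by UPLC-Q/TOF MS.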

[1] = Drug level in arrhythmia patient bile treated with amiodarone at 200 mg/day, po for 7 days by UPLC-Q/TOF mass spectrometry; format: ADME, organism-based; details: human, in vivo, 168 h
Summary of the method: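 Three arrhythmia patients (66-89 y, 1 male, 2 female) with T-tube drainage after hepatobiliary surgery. Bile collected from T-tube at 1-h intervals (about 10 ml) over 24 h, stored at -20°C. Glucuronides hydrolysed with β-glucuronidase in 1 M citrate pH 5.0, 37°C, 16 h. Profiled by UPLC-Q/TOF on HSS T3 column, formic acid/acetonitrile gradient, ES+, m/z 80–1000.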

[2] = Drug level in human liver S9 fraction assessed as compound formation treated with 50 uM amiodarone for 60 mins by UPLC-Q/TOF mass spectrometry in presence of NADPH; format: ADME, subcellular; details: s9, 1 h
Summary of the method: as §1, with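 “S9” for “microsomes”, “2.0” for “1.0”, “Quenched” for “Stopped”, “Read-out” for “Analysed”, “MS and UPLC-UV.” for “MS.”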

[3] = Retention time of the compound by UPLC-Q/TOF mass spectrometry; format: physicochemical
Summary of the method: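 UPLC on HSS T3 column (1.8 μm, 2.1 × 100 mm). Mobile phase 0.05% formic acid in water and in acetonitrile. Q/TOF detection in ES+ with leucine enkephalin lock mass.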

[4] = Drug level in human liver S9 fraction assessed as alcohol dehydrogenase-mediated compound formation treated with 50 uM amiodarone for 60 mins by UPLC-Q/TOF mass spectrometry in presence of NADPH; format: ADME, subcellular; details: s9, 1 h
Summary of the method: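 Human liver S9 (2.0 mg/ml) in 100 mM potassium phosphate pH 7.4 at 37°C. Preincubated 10 min with or without 5 μM 4-methylpyrazole (final), then 50 μM amiodarone added. Incubated 60 min with 2.0 mM NADPH. Carboxylic acid metabolite compared by LC/MS between incubations with and without 4-MP. Duplicates.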

[5] = Drug level in human liver S9 fraction assessed as compound formation treated with 50 uM amiodarone for 60 mins by LC-UV analysis in presence of NADPH; format: ADME, subcellular; details: s9, 1 h
Summary of the method: as §1, with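 “S9” for “microsomes”, “2.0” for “1.0”, “Quenched” for “Stopped”, “Read-out” for “Analysed”, “MS and UPLC-UV.” for “MS.”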

For CCN(CC)CCOc1c(I)cc(C(=O)c2c(CCC(C)O)oc3ccccc23)cc1I (stereo not drawn), the Drug metabolism (Liver microsome) was “metabolite_detected”, the Drug metabolism [1] was “metabolite_detected” and the Drug metabolism [2] was “metabolite_detected”. It also gave a Retention_time [3] of 14.5 min.
In the case of CCCCc1oc2cc(O)ccc2c1C(=O)c1cc(I)c(OCCN(CC)CC)c(I)c1, the Drug metabolism (Liver microsome) is reported as “metabolite_detected”, the Drug metabolism [1] is reported as “metabolite_detected” and the Drug metabolism [2] is reported as “metabolite_detected”. The Retention_time [3] was 15.5 min.
With CCN(CC)CCOc1c(I)cc(C(=O)c2c(CCCCO)oc3ccccc23)cc1I the Drug metabolism (Liver microsome) was “metabolite_detected”, the Drug metabolism [1] was “metabolite_detected” and the Drug metabolism [2] was “metabolite_detected”. For the same compound, the Retention_time [3] was 14.3 min.
For CCNCCOc1c(I)cc(C(=O)c2c(CCCC(=O)O)oc3ccccc23)cc1I, the Drug metabolism [1] was “metabolite_detected”, the Drug metabolism [2] was “metabolite_detected” and the Retention_time [3] was 13.4 min.
In the case of CCCCc1oc2ccccc2c1C(=O)c1cc(I)c(O)c(I)c1, the Drug metabolism (Liver microsome) is reported as “metabolite_detected”, the Drug metabolism [1] is reported as “metabolite_detected” and the Drug metabolism [2] is reported as “metabolite_detected”. It also gave a Retention_time [3] of 16.3 min.
With CCN(CC)CCOc1ccc(C(=O)c2c(CCCC(=O)O)oc3ccccc23)cc1I the Drug metabolism [1] was “metabolite_detected”, the Drug metabolism [2] was “metabolite_detected” and the Retention_time [3] was 13.3 min.
In the case of CCN(CC)CCOc1c(I)cc(C(=O)c2c(CCCC(=O)O)oc3ccccc23)cc1I, the Drug metabolism [4] is reported as “metabolite_detected”, the Drug metabolism [1] is reported as “metabolite_detected” and the Retention_time [3] is reported as 14.2 min.
With CCCCc1oc2ccccc2c1C(=O)c1ccc(OCCNCC)c(I)c1 the Drug metabolism (Liver microsome) was “metabolite_detected”, the Drug metabolism [1] was “metabolite_detected” and the Drug metabolism [2] was “metabolite_detected”. For the same compound, the Retention_time [3] was 16.2 min.
With CCCCc1oc2ccccc2c1C(=O)c1cc(I)c(OCCNCC)c(I)c1 [DESETHYLAMIODARONE] the Drug metabolism (Liver microsome) was “metabolite_detected”, the Drug metabolism [1] was “metabolite_detected” and the Drug metabolism [5] was “metabolite_detected”. For the same compound, the Drug metabolism [2] was “metabolite_detected” and the Retention_time [3] was 17 min.
For CCCCc1oc2ccccc2c1C(=O)c1cc(I)c(OCCO)c(I)c1, the Drug metabolism (Liver microsome) was “metabolite_detected”, the Drug metabolism [1] was “metabolite_detected” and the Drug metabolism [2] was “metabolite_detected”. The Retention_time [3] was 21.5 min.
